From ChEMBL document CHEMBL1142666, “Novel [2',5'-bis-O-(tert-butyldimethylsilyl)-beta-D-ribofuranosyl]- 3'-spiro-5''-(4''-amino-1'',2''-oxathiole-2'',2" -dioxide) derivatives with anti-HIV-1 and anti-human-cytomegalovirus activity” (J Med Chem, 2005)

Key:
Conditions in all cases: Homo sapiens
MT4 [1] = assay: Cytostatic concentration required to inhibit MT-4 cell proliferation; assay type: functional
Method in brief: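 Mock-infected MT-4 cells (3 × 10^5/mL) incubated with compound dilutions for 5 days. Viable cells counted by trypan blue exclusion. CC50 = concentration reducing viable MT-4 cell number by 50%.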

HEL [2] = assay: Minimal cytotoxic concentration required to cause microscopically visible alteration of cell morphology in HEL Cells; assay type: functional
Method in brief: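 Uninfected HEL cells exposed to compound. Minimum cytotoxic concentration is the lowest level giving a microscopically detectable change in cell morphology.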

CCRF-CEM [3] = assay: Effective concentration required to inhibit HIV-2 ROD in CEM cell culture; assay type: functional, cell-based
Method in brief: (§1)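 CEM cells (4 × 10^5/mL) infected at ~100 CCID50/mL and mixed with compound dilutions. Giant cell formation scored microscopically at day 4. EC50 = concentration inhibiting virus-induced cytopathicity by 50%.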

CCRF-CEM [4] = assay: Effective concentration required to inhibit HIV-1 IIIB in CEM cell culture; assay type: functional, cell-based; method in brief: as §1
MT4 [5] = assay: Effective concentration required to inhibit HIV-2 ROD in MT-4 cell culture; assay type: functional, cell-based
Method in brief: (§2)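 MT-4 cells (3 × 10^5/mL) infected at ~100 CCID50/mL and mixed with compound dilutions. Cytopathicity read by trypan blue exclusion at day 5. EC50 = concentration giving 50% protection against virus-induced loss of viability.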

MT4 [6] = assay: Effective concentration required to inhibit HIV-1 IIIB in MT-4 cell culture; assay type: functional, cell-based; method in brief: as §2
HEL [7] = assay: Effective concentration required to inhibit HCMV Davis in HEL Cells; assay type: functional, cell-based
Method in brief: (§3)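 Confluent HEL cells infected with HCMV at 100 PFU/well. After 1-2 h, residual virus removed and MEM with 2% inactivated FCS added, with compound in duplicate at 5-fold dilution steps. After 7 days at 37 °C in 5% CO2, cells fixed with ethanol and Giemsa-stained; plaques or CPE scored microscopically. IC50 interpolated graphically; mean of two independent experiments.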

CCRF-CEM [8] = assay: Cytostatic concentration of the cell proliferation; assay type: functional
HEL [9] = assay: Cytostatic concentration required to inhibit HEL cell proliferation; assay type: functional
Method in brief: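 HEL fibroblasts seeded at 5 × 10^3 cells/well and grown 24 h, then given compound in duplicate. After 3 days at 37 °C in 5% CO2, cell number read on a Coulter counter. CC50 = concentration reducing cell growth by 50%.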

HEL [10] = assay: Effective concentration required to inhibit HCMV AD-169 in HEL Cells; assay type: functional, cell-based; method in brief: as §3
CCRF-CEM [11] = assay: Cytostatic concentration required to inhibit CEM cell proliferation; assay type: functional
Method in brief: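 CEM cells, mock-infected, grown with serial compound dilutions for 4 days. CC50 taken as the concentration that inhibits CEM cell proliferation by 50%.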

Row | Structure (SMILES) | CC50 (MT4 [1]) | MCC (HEL [2]) | EC50 (CCRF-CEM [3]) | EC50 (CCRF-CEM [4]) | EC50 (MT4 [5]) | EC50 (MT4 [6]) | EC50 (HEL [7]) | CC50 (CCRF-CEM [8]) | CC50 (HEL [9]) | EC50 (HEL [10]) | CC50 (CCRF-CEM [11])
1 | Cc1cn([C@@H]2O[C@H](CO[Si](C)(C)C(C)(C)C)[C@@]3(OS(=O)(=O)C=C3NCCC(N)=O)[C@H]2O[Si](C)(C)C(C)(C)C)c(=O)n(C)c1=O | 20 µM | ≥ 80 µM | > 10 µM | 5 µM | > 10 µM | > 10 µM | 29 µM | 21 µM | 14.8 µM | > 16 µM | 
2 | CC(=O)NC1=CS(=O)(=O)O[C@@]12[C@@H](CO[Si](C)(C)C(C)(C)C)O[C@@H](n1cc(C)c(=O)n(C)c1=O)[C@@H]2O[Si](C)(C)C(C)(C)C | 10.7 µM | ≥ 80 µM | > 25 µM | > 25 µM | > 5 µM | > 5 µM | > 16 µM |  | > 200 µM | 40 µM | 25.7 µM
3 | COC(=O)CNC1=CS(=O)(=O)O[C@@]12[C@@H](CO[Si](C)(C)C(C)(C)C)O[C@@H](n1cc(C)c(=O)n(C)c1=O)[C@@H]2O[Si](C)(C)C(C)(C)C | 105 µM | ≥ 400 µM | > 125 µM | 0.6 µM | > 125 µM | 1.61 µM | > 400 µM |  | 160 µM | > 400 µM | 96 µM
4 | COC(=O)CC(=O)NC1=CS(=O)(=O)O[C@@]12[C@@H](CO[Si](C)(C)C(C)(C)C)O[C@@H](n1cc(C)c(=O)n(C)c1=O)[C@@H]2O[Si](C)(C)C(C)(C)C | 11.9 µM | 400 µM | > 25 µM | ≥ 5 µM | > 5 µM | 19.5 µM | 10 µM |  | 29 µM | 9 µM | 29.7 µM
5 | Cc1cn([C@@H]2O[C@H](CO[Si](C)(C)C(C)(C)C)[C@@]3(OS(=O)(=O)C=C3NCCC(=O)OCc3ccccc3)[C@H]2O[Si](C)(C)C(C)(C)C)c(=O)n(C)c1=O | > 250 µM | ≥ 400 µM | > 250 µM | > 250 µM | > 250 µM | > 250 µM | > 400 µM |  | > 200 µM | > 400 µM | > 250 µM
